Data set [1] deals with T1, Peroxisome proliferator-activated receptor gamma (Homo sapiens) (UniProt P37231).
T1 sequence (whole entry): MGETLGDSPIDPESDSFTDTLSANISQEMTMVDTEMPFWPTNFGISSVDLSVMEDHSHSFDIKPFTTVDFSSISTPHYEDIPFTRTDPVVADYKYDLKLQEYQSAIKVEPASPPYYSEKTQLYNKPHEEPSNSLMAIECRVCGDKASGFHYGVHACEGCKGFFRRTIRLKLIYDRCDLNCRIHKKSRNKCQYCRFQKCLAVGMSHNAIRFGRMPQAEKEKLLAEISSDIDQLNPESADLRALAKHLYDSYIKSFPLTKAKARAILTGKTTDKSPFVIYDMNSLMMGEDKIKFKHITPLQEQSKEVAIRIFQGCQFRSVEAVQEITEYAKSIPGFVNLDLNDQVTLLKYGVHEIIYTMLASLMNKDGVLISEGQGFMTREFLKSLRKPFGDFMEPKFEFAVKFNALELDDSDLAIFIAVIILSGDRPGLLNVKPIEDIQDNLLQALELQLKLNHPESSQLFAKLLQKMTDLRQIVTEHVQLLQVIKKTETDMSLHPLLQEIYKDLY
Nature of the data set: Agonist activity at human PPARgamma ligand binding domain expressed in MEF cells co-transfected with Gal4-responsive luciferase vector assessed as photinus/renilla luciferase activity at 100 uM by transactivation assay relative to control. The format is cell-based. In outline: (§1)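 Mouse embryonic fibroblasts were transiently transfected at 50-70% confluence. Each well got 2.5 ng pRL-CMV Renilla vector, 30 ng Gal4-responsive luciferase reporter and 15 ng pM-hPPARγ-LBD. Medium was changed at 6 h to DMEM with vehicle (0.1% DMSO), 1 µM rosiglitazone or compound. Cells were lysed 18 h post-transfection for dual luciferase. Photinus was normalized to Renilla and expressed as fold over vehicle. Triplicates, each read in duplicate.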

Data set [2] addresses T1, Peroxisome proliferator-activated receptor gamma (Homo sapiens). Briefly: Agonist activity at human PPARgamma ligand binding domain expressed in MEF cells co-transfected with Gal4-responsive luciferase vector assessed as photinus/renilla luciferase activity at 40 uM by transactivation assay relative to control. The format is cell-based. In outline: as §1
The target is the same in data set [3]. Briefly: Agonist activity at human PPARgamma ligand binding domain expressed in MEF cells co-transfected with Gal4-responsive luciferase vector assessed as photinus/renilla luciferase activity at 80 uM by transactivation assay relative to control. The format is cell-based. A digest of the protocol:
as §1

A further data set relates to MEF. Briefly: Apparent cytotoxicity against MEF at 100 uM. The following applies: mouse. The class given is cell-based.
The test system of data set [4] is 3T3-L1. Briefly: Induction of adipocytes differentiation in mouse 3T3L1 cells treated after 48 hrs postconfluence measured after 8 days using DEX protocol. The format is functional, cell-based. In outline: (§2)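 3T3-L1 cells were grown in DMEM with 10% calf serum. Two days postconfluence (day 0) they were induced in DMEM/10% FBS with compound plus 1 µM dexamethasone, then refed at 48 h with compound. From day 4 medium was DMEM/10% FBS, changed every second day. At day 8 cells were formaldehyde-fixed and stained for triacylglycerol with Oil Red O. Triplicate, three concentrations.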

Data set [5] concerns 3T3-L1. Briefly: Induction of adipocytes differentiation in mouse 3T3L1 cells treated after 48 hrs postconfluence measured after 8 days using MDI protocol. The class given is functional, cell-based. A digest of the protocol: (§3)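 3T3-L1 cells were induced two days postconfluence in DMEM/10% FBS with compound plus 1 µM dexamethasone, 0.5 mM isobutylmethylxanthine and 1 µg/mL insulin. At 48 h they were refed with compound and 1 µg/mL insulin. From day 4 medium was DMEM/10% FBS, changed every second day. At day 8 cells were formaldehyde-fixed and stained with Oil Red O. Triplicate, three concentrations.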

For data set [6], the system named is 3T3-L1. Nature of the data set: Induction of adipocytes differentiation in mouse 3T3L1 cells at > 200 uM treated after 48 hrs postconfluence measured after 8 days using DEX protocol. The format is functional, cell-based. A digest of the protocol:
as §2

For data set [7], the system named is 3T3-L1. Nature of the data set: Induction of adipocytes differentiation in mouse 3T3L1 cells at > 200 uM treated after 48 hrs postconfluence measured after 8 days using MDI protocol. The class given is functional, cell-based. A digest of the protocol: as §3
Data set [8] addresses T1, Peroxisome proliferator-activated receptor gamma (Homo sapiens). Briefly: Agonist activity at human PPARgamma ligand binding domain expressed in MEF cells co-transfected with Gal4-responsive luciferase vector assessed as photinus/renilla luciferase activity at 30 uM by transactivation assay relative to control. The class given is cell-based. A digest of the protocol:
as §1

In data set [9] the test system is 3T3-L1. Briefly: Increase in insulin-stimulated [14C]2-deoxy-D-glucose uptake in mouse 3T3L1 cells after 48 hrs by scintillation counting. The format is functional, cell-based. In outline: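 MDI-differentiated 3T3-L1 adipocytes were treated with compound or 1 µM rosiglitazone from day 8 for 48 h, then serum-starved 2 h at 37 °C. Cells were incubated in KRHB pH 7.4 for 30 min, insulin was added for 15 min, then [14C]2-deoxy-D-glucose at 1.0 mM final glucose for 15 min. Background came from 20 µM cytochalasin B wells. Scintillation counting, 8 wells per condition, mean ± SEM.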

Active and inactive are the calls of the source. No cut-off for these calls is given here.

Take `C/C=C/C=C\CC/C=C/C=C/C(=O)NCC(C)C`: the fold change (FC) in data set [1] was 2. Turning to `CC/C=C\C/C=C\C/C=C\CCCCCCCC(=O)O`, in [2], the fold change (FC) came out at 10. Consider `CCCCCCC/C=C/C=C/C(=O)NCC(C)C`, for which the fold change (FC) in [3] worked out at 4. Also, the Activity result in the data set with MEF was “Toxic”. In addition, the result in the data set with 3T3-L1 [4] and in the data set on 3T3-L1 [5] was Active. Turning to `CCCCCC/C=C\CCCCCCCC(=O)O`, the fold change (FC) in data set [2] came to 10. Consider `C/C=C\C=C/CC/C=C/C=C/C(=O)NCC(C)C`, for which the fold change (FC) in data set [1] came to 2.

Consider `C/C=C\C#CCC/C=C\C=C\C(=O)NCC(C)C`, for which, in data set [1], the fold change (FC) is 2.

For `C/C=C/C=C\C/C=C\CCCCC/C=C/C(=O)NCC(C)C`, the result in the data set with 3T3-L1 [6] and with 3T3-L1 [7] was inactive. Moreover, the Activity entry was “Toxic” with MEF and “Dose-dependent effect” in the data set on 3T3-L1 [9]. For the same compound, in data set [8], the fold change (FC) worked out at 10. For `CCCCC/C=C\C/C=C\CCCCCCCC(=O)O`, the fold change (FC) in [2] came to 10.

(Values after ChEMBL document CHEMBL1151955, “Activation of PPARgamma by metabolites from the flowers of purple coneflower (Echinacea purpurea)” (J Nat Prod, 2009).)
